This is a sample that favours compounds with a hit; in the whole collection about 3.2% have one here.
SMARCA2 activ: SMARCA2 (BRM) function activators, primary screen, cell-based, luminescence, high throughput; MG213 cells, MMTV-luciferase reporter, dexamethasone, overnight; activation, % at 9.1 µM; AID 652017, 2013; hit rate 1% among 370,000; in the data active = activation above about 7.8%;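 note: 0% = vehicle wells and 100% = reference activator wells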
NR2E3 ag-1: NR2E3 agonists in two-hybrid cells, primary screen, cell-based, luminescence, CHO-S, Gal4-NCOR/VP16-NR2E3; Photoreceptor-specific nuclear receptor (Homo sapiens), Q9Y5X4; luciferase; inhibition of corepressor binding, % at 3.98 µM; hit rate 0.35% among 360,000; AID 602229, 2012;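 active = inhibition above the mean of all tested compounds plus 3 SD, cut at about 70% in these data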;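 note: 0% = DMSO with NR2E3 transfected cells and 100% = cells lacking NR2E3 construct; higher means lower luciferase signal from less NR2E3 corepressor binding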
Target sequence (Q9Y5X4 whole entry, looked up, the tested form may be a part): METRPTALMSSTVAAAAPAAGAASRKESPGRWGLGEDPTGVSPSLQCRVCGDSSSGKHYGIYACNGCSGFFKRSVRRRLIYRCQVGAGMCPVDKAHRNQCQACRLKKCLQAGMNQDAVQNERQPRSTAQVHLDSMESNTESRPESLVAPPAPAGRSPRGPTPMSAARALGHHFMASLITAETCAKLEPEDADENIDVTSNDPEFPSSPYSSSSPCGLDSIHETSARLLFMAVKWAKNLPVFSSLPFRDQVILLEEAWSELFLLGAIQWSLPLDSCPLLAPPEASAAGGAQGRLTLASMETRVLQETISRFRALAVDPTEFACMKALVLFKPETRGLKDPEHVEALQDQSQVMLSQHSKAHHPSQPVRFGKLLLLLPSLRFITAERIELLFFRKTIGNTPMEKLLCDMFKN
NR2E3 ag-2: inhibitors of NR2E3-RetCOR corepressor binding, primary screen, NR2E3 agonist project, biochemical, TR-FRET, GST-NR2E3, biotin-RetCOR. hit rate 0.12% among 320,000. Photoreceptor-specific nuclear receptor (Homo sapiens), Q9Y5X4. inhibition of corepressor binding, % at 4.78 µM. AID 2300, 2010. 1536-well;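 active = percent inhibition above the cutoff of mean plus 3 SD of all tested compounds, set per screening campaign, cut at about 20% in these data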;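 note: 0% = DMSO wells and 100% = biotin wells as full block of FRET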
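System: GST-tagged NR2E3 plus biotinylated RetCOR corepressor; Buffer or medium: pH 7.5 Tris-based buffer; Probe or stimulus: RetCOR corepressor, biotinylated, 7 nM; Doses: compound at 4.8 µM, single dose; Schedule: 5 h incubation at 4 °C; Technique: time-resolved FRET; Evaluation: percent inhibition of TR-FRET ratio; Replication: one well per compound, singlicate testing.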
GASC-1 inh: inhibitors of GASC-1 histone demethylase, primary screen, biochemical, fluorescence, DELFIA europium; Lysine-specific demethylase 4C (Homo sapiens), Q9H3R0; GST-JMJD2C(1-420) H3K9me3 demethylation; inhibition, % at 2.35 µM; hit rate 0.069% among 330,000; AID 2099, 2009;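 active = more than half of a compound's replicate wells show inhibition beyond 50%, single wells judged on their own value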;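 note: signal counts dimethyl H3K9 product captured on neutravidin plate; 0% = median of DMSO wells and 100% = 0.3 times that DMSO median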
DAX1 inh-1: DAX1 (NR0B1) inhibitors, primary screen, cell-based, HEK293, Gal4-DAX1, luciferase luminescence; AID 504766, 2011; inhibition, % at 6.75 µM; hit rate 0.99% among 340,000; HEK293 Gal4-DAX1 luciferase reporter; Nuclear receptor subfamily 0 group B member 1 (Homo sapiens), P51843;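 active = inhibition above the mean over all tested compounds plus 3 SD, cut at about 4.2% in these data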;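 note: 0% = DAX1-transfected cells with DMSO and 100% = empty-vector control cells with DMSO; inhibition shows as a rise in luminescence from relieved DAX1 repression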
DAX1 inh-2: DAX1 (NR0B1) inhibitors on StAR promoter, primary screen, cell-based, luminescence, SF-1 (NR5A1), full-length DAX-1; HEK293T StAR-luciferase reporter, SF-1/DAX-1 repression relief; inhibition, % at 6.8 µM; hit rate 1.1% among 370,000; AID 652010, 2013;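 active = inhibition above the mean over all tested compounds plus 3 SD, cut at about 3.6% in these data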;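 note: 0% = DAX-1 cells with DMSO and 100% = cells lacking DAX-1 with DMSO; higher inhibition means more luminescence from relief of DAX-1 repression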
An asterisk follows results filed as active.

What do the screens show for `COC(=O)c1cc2sccc2n1Cc1nc(-c2cccc(Cl)c2)oc1C`?
SMARCA2 activ: -1.3; NR2E3 ag-1: 0.8; NR2E3 ag-2: 2.9; GASC-1 inh: -0.5; DAX1 inh-1: -0.1; DAX1 inh-2: 1.1

What do the screens show for `c1ccc(-c2ncc(-c3ccn[nH]3)s2)cc1`?
SMARCA2 activ: 5.1; NR2E3 ag-1: -133.5; NR2E3 ag-2: 0.8; GASC-1 inh: 7.1; DAX1 inh-1: -0.1; DAX1 inh-2: 5.4*

How did C=CCn1c(-c2cccc(S(=O)(=O)N3CCOCC3)c2)n[nH]c1=S do in these assays?
SMARCA2 activ: -2.0; NR2E3 ag-1: -18.1; DAX1 inh-1: 0.9; DAX1 inh-2: 1.4

Results for Cc1nn(C)c(C(=O)N/N=C/c2ccc(Br)cc2)c1Cl ?
SMARCA2 activ: -1.3; NR2E3 ag-1: -18.6; NR2E3 ag-2: 3.5; GASC-1 inh: -10.5; DAX1 inh-1: 0.3; DAX1 inh-2: 0.1

Results for Cn1cccc1/C=N/NC(=O)c1ccccn1 ?
SMARCA2 activ: 1.6; NR2E3 ag-1: -118.4; NR2E3 ag-2: 1.1; GASC-1 inh: 3.9; DAX1 inh-1: 1.1; DAX1 inh-2: 3.7*

Results for COc1ccc(NC(=O)c2ccc3c(c2)NC(=O)CS3)cc1 ?
SMARCA2 activ: -1.4; NR2E3 ag-1: -42.1; NR2E3 ag-2: 4.3; GASC-1 inh: -2.8; DAX1 inh-1: 1.0; DAX1 inh-2: 4.4*

How did Cc1nc2ccc(Br)cc2c2c1CC(CO)O2 (stereo not drawn) do in these assays?
SMARCA2 activ: 2.2; NR2E3 ag-1: -30.2; NR2E3 ag-2: 1.3; GASC-1 inh: -3.5; DAX1 inh-1: 5.4*; DAX1 inh-2: -0.4

What do the screens show for `CC(C)=NNc1ncnc2nc[nH]c12`?
SMARCA2 activ: 3.5; NR2E3 ag-1: -88.5; DAX1 inh-1: 6.3*; DAX1 inh-2: 3.6

Results for Cc1nc(NC(=O)c2cnccn2)ccc1Br ?
SMARCA2 activ: 4.2; NR2E3 ag-1: -89.5; GASC-1 inh: 0.6; DAX1 inh-1: 4.2*; DAX1 inh-2: 0.5

What do the screens show for `Clc1cccc(Cl)c1Cn1c(-c2cccnc2Cl)nc2ccccc21`?
NR2E3 ag-1: 4.8; NR2E3 ag-2: 0.1; GASC-1 inh: 52.1*; DAX1 inh-1: -1.5

What do the screens show for `CN1CCSc2ccc(C(=O)NCc3ccccc3F)cc21`?
SMARCA2 activ: 2.4; NR2E3 ag-1: -63.5; NR2E3 ag-2: 0.4; GASC-1 inh: 25.6; DAX1 inh-1: -0.1; DAX1 inh-2: 1.4

Results for CCCCCCn1cc(CN2CC(N3CCN(C4CCN(C)CC4)CC3)CS2(=O)=O)nn1 (stereo not drawn) ?
SMARCA2 activ: -4.8; NR2E3 ag-1: -5.5; DAX1 inh-2: 4.4*

Results for COc1ccc2c(c1)CNC2CS(=O)(=O)NCc1ccccc1 (stereo not drawn) ?
SMARCA2 activ: -3.1; DAX1 inh-2: -1.4

Results for CCOC(=O)[C@]12CCC=C1N(Cc1ccccc1)C(=O)[C@H](CC(=O)N1CCOCC1)C2 ?
SMARCA2 activ: 3.3; NR2E3 ag-1: -6.8; DAX1 inh-2: 4.3*

What do the screens show for `O=C(NCCCc1ccccc1)c1ccc([N+](=O)[O-])cc1Cl`?
SMARCA2 activ: 1.1; NR2E3 ag-1: -38.3; NR2E3 ag-2: 3.5; GASC-1 inh: 8.9; DAX1 inh-1: 0.8; DAX1 inh-2: 0.4

Bioassay records from PubChem.
